Screens from PubChem.
A selection: hits, their analogues and other compounds. The true share with any hit is near 1.8%.
TLR4-MyD88 BLA – TLR4-MyD88 interaction inhibition in cells; inhibition, % at 8.4 µM; hit rate 0.18% among 200,000; AID 861; O00206+Q99836; HeLa CL3-4 TLR4/MyD88 BLA complementation, FRET ratio; in the data active = inhibition above about 25%
TLR9-MyD88 block – TLR9-MyD88 interaction inhibition; inhibition, % at 4.98 µM; hit rate 0.21% among 340,000; CHO BLA complementation TLR9-MyD88, CCF4 FRET ratio; Q9NR96+Q99836;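 active = inhibition above the mean over all tested compounds plus 3 SD, cut at about 21% in these data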
NOD2 RIPK2 PPI – inhibitors of human NOD2-RIPK2 interaction; CHO BLA complementation NOD2-RIPK2, CCF4 ratio; inhibition, % at 4.98 µM; O43353; AID 624267; hit rate 0.38% among 360,000; in the data active = inhibition above about 21%
MC4R antag cAMP – antagonists of human melanocortin 4 receptor (MC4R). P32245. MC4R-expressing cells, MTII-stimulated cAMP, LANCE TR-FRET. inhibition, % at 6.5 µM. hit rate 0.48% among 360,000. AID 540295;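 active = inhibition above its plate's cutoff, the mean of tested wells on that plate plus 3 SD, cut at about 29% in these data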
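Material: human MC4R-expressing U2OS cells. Probe or stimulus: Melanotan II challenge. Dosing: 6.5 µM single dose. Times: 30-min compound, 1-h challenge, 1-h detection, room temperature. Technique: TR-FRET with Eu-cAMP and labeled anti-cAMP, 671 nm. Replication: singlicate.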
MC4R ag barr – activates human MC4R beta-arrestin recruitment; hit rate 0.98% among 360,000; U2OS MC4R beta-arrestin complementation, luminescence; percent of melanotan II response, DMSO zero; activation, % at 8.9 µM; P32245; AID 540308;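 active = activation above a per-plate cutoff, the mean activation of sample wells on that plate plus 3 SD, cut at about 8% in these data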
TLR9-MyD88 cf – TLR9-MyD88 interaction inhibition, confirmation | shares compounds with TLR9-MyD88 block | CHO TLR9/MyD88 BLA complementation, CCF4 FRET ratio | inhibition, % at 4.98 µM | hit rate 51% among 680;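 active = mean inhibition across three repeats above about 21% taken from the earlier screen, limit read from the data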;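 also: blue over green emission ratio reports constitutive TLR9 MyD88 association via BLA complementation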
BLA counter-1 – beta-lactamase reporter inhibition, counter-screen artifact; shares compounds with TLR9-MyD88 block; CHO-BLA cells, CCF4 FRET ratio, BLA reporter; inhibition, % at 4.98 µM; hit rate 7% among 680;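 active = mean inhibition above a 50% cutoff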;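 also: counterscreen of TLR9-MyD88 hits on CMV-driven BLA in CHO-K1 cells; higher means less blue over green ratio so more BLA blockade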
TLR9 CHO cytotox – CHO cell toxicity counter-screen for TLR9-MyD88 inhibitors; shares compounds with TLR9-MyD88 block; TLR9-MyD88 CHO cells cytotoxicity, luminescence; inhibition, % at 4.98 µM; hit rate 39% among 680; in the data active = inhibition above about 11%
cAMP nonselect – nonselective cAMP signaling inhibitor, MC4R antagonist counter-screen; inhibition, % at 6.5 µM; shares compounds with MC4R antag cAMP; AID 602193; parental U2OS, forskolin cAMP, LANCE TR-FRET; hit rate 26% among 1,600;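 active = mean inhibition over triplicates above the low-control well mean plus 3 SD, set per campaign, cut at about 13% in these data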;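 also: signal is single emission at 671 nm which falls as cellular cAMP rises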
MC4R antag conf – human MC4R cAMP antagonism confirmation; shares compounds with MC4R antag cAMP; MC4R-expressing cells, MTII-stimulated cAMP, TR-FRET; inhibition, % at 6.5 µM; hit rate 27% among 1,600; in the data active = inhibition above about 29%
MC4R barr conf – human MC4R beta-arrestin agonism confirmation. activation, % at 8.9 µM. U2OS MC4R beta-arrestin recruitment, luminescence; scaled DMSO 0%, Melanotan II 100%. shares compounds with MC4R ag barr. AID 602192. hit rate 31% among 2,400;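 active = mean activation across replicates above the hit cutoff set in the earlier primary screen, cut at about 8% in these data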
MOR DOR agonist – OPRM1-OPRD1 heterodimer agonism counter-screen; AID 602194; shares compounds with MC4R ag barr; hit rate 5.8% among 2,400; activation, % at 9.2 µM; U2OS PathHunter beta-arrestin, beta-gal luminescence; percent of deltorphin B response, DMSO zero;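 active = mean activation across replicates exceeds the hit threshold derived in the earlier primary screen, cut at about 18% in these data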
NOD2-RIPK2 conf – confirmation of human NOD2-RIPK2 interaction inhibitors; CHO cells, NOD2-RIPK2 BLA complementation, CCF4 FRET; hit rate 70% among 1,200; shares compounds with NOD2 RIPK2 PPI; inhibition, % at 4.98 µM;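 active = mean inhibition across replicates above a set limit taken from the earlier primary screen, cut at about 21% in these data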
BLA counter-2 – NOD2-RIPK2 counterscreen BLA reporter activity. shares compounds with NOD2 RIPK2 PPI. AID 624371. hit rate 57% among 1,200. CHO BLA reporter, CCF4 FRET ratio. inhibition, % at 4.98 µM;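 active = mean inhibition above the low-control mean inhibition plus three low-control SD, cut at about 11% in these data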
Each line names hits and unclear results; the compound was inactive in the other large screens (follow-up assays come after a bar, where shown).

COc1cc(NS(=O)(=O)c2ccc(C)cc2)c2ncccc2c1	TLR9-MyD88 block 22, NOD2 RIPK2 PPI 51 | TLR9-MyD88 cf inactive | BLA counter-1 inactive | TLR9 CHO cytotox 102 | NOD2-RIPK2 conf 45 | BLA counter-2 11
CC(=O)OC[C@H]1O[C@@H](O/N=C/[C@@H](C)[C@H](OCc2ccccc2)C(C)C)[C@H](OC(C)=O)[C@@H](OC(C)=O)[C@@H]1OC(C)=O	none (no result: TLR9-MyD88 block, NOD2 RIPK2 PPI, MC4R antag cAMP, MC4R ag barr)
Cc1nc(N2CCC(C)CC2)c2c(C)c(C(=O)Nc3ccc(C)c(F)c3)sc2n1	none
CCOC(=O)CCCCCC(=O)Nc1ccc2c(c1)CC(=O)N([C@@H](C)CO)C[C@H](C)[C@@H](CN(C)C(=O)Nc1ccc3c(c1)OCO3)O2	none (no result: TLR4-MyD88 BLA)
COc1ccc(CNC(=O)Nc2nc(C(N)Cc3ccc(Cl)cc3)cs2)cc1 (centres undefined)	none (no result: TLR4-MyD88 BLA, TLR9-MyD88 block)
O=C(CSCc1cccc(Br)c1)N=Nc1c(O)[nH]c2ccccc12	none
Cc1cccc(NC(=O)CN2CCN(C(=O)CNC(=O)c3ccc(-c4ccccc4)cc3)CC2)c1C	none (no result: TLR4-MyD88 BLA)
CCC(C)C(NC(=O)c1ccccc1)C(=O)N1CCN(C(=O)c2ccccc2)CC1 (centres undefined)	none (no result: TLR4-MyD88 BLA)
COc1ccc(OC)c(/C=C/C(=O)N2C(=O)c3cccc(N)c3C2=O)c1	TLR9-MyD88 block 22, NOD2 RIPK2 PPI 21 | TLR9-MyD88 cf inactive | BLA counter-1 inactive | TLR9 CHO cytotox 19 | NOD2-RIPK2 conf 39 | BLA counter-2 38
Cc1ccc(C(=O)NCC(=O)N2CCc3ccccc3C2)cc1C	none (no result: TLR4-MyD88 BLA)
Cn1c2ccccc2c(=O)c2ccc(C#Cc3ccc(N)cc3)cc21	TLR9-MyD88 block 41, NOD2 RIPK2 PPI 55 (no result: TLR4-MyD88 BLA) | TLR9-MyD88 cf 32 | BLA counter-1 inactive | TLR9 CHO cytotox inactive | NOD2-RIPK2 conf 51 | BLA counter-2 60
O=C(NC1CCc2ccccc21)c1cc(COc2ccc(F)cc2F)on1 (centres undefined)	none
CN(CCO)c1cc(Sc2nc3ccccc3s2)c2nonc2c1[N+](=O)[O-]	TLR9-MyD88 block 47, NOD2 RIPK2 PPI 91 | TLR9-MyD88 cf 67 | BLA counter-1 inactive | TLR9 CHO cytotox 99 | NOD2-RIPK2 conf 98 | BLA counter-2 33
CCOC(=O)CC(NC(=O)Cn1nnc(-c2ccccc2Cl)n1)c1ccc(OC)cc1 (centres undefined)	none
O=[N+]([O-])c1ccc(Nc2ccc3ccccc3c2)nc1	TLR9-MyD88 block 24, NOD2 RIPK2 PPI 37 | TLR9-MyD88 cf inactive | BLA counter-1 inactive | TLR9 CHO cytotox inactive | NOD2-RIPK2 conf 21 | BLA counter-2 25
CCCN1C(=O)C(=O)N(CC(=O)N2c3ccccc3NC(=O)CC2C)C1=O (centres undefined)	none (no result: TLR4-MyD88 BLA)
COc1cccc(CN2C(=O)c3cccc(N)c3C2=O)c1	TLR9-MyD88 block 28, NOD2 RIPK2 PPI 36 | TLR9-MyD88 cf inactive | BLA counter-1 inactive | TLR9 CHO cytotox inactive | NOD2-RIPK2 conf 38 | BLA counter-2 47
O=c1n(Cc2ccccc2)nc2n1-c1ccccc1SC2	none (no result: TLR4-MyD88 BLA)
COc1ccc(-c2cc(C(=O)NCc3ccco3)c3ccccc3n2)cc1	none (no result: TLR4-MyD88 BLA)
CCC(C)Sc1ccc(-c2nc3cnccn3c2NC2CCCCC2)cc1 (centres undefined)	TLR9-MyD88 block 35, NOD2 RIPK2 PPI 27 (no result: TLR4-MyD88 BLA) | TLR9-MyD88 cf 46 | BLA counter-1 inactive | TLR9 CHO cytotox inactive | NOD2-RIPK2 conf 65 | BLA counter-2 72
CCN1C(=O)/C(=C2/Sc3ccc(OC)cc3N2C)SC1=Nc1ccc(C(C)=O)cc1	none (no result: TLR9-MyD88 block, NOD2 RIPK2 PPI, MC4R antag cAMP, MC4R ag barr)
CC(=O)Nc1cccc(C(=O)/C=C/c2ccc(N(C)C)cc2)c1	TLR9-MyD88 block 44, NOD2 RIPK2 PPI 57 | TLR9-MyD88 cf 24 | BLA counter-1 inactive | TLR9 CHO cytotox inactive | NOD2-RIPK2 conf 51 | BLA counter-2 58
COc1ccc(C(=O)/C=C/C(=O)N(CC(=O)NC2CCCCC2)CC2CCCO2)c(O)c1 (centres undefined)	TLR9-MyD88 block 26, NOD2 RIPK2 PPI 87 | TLR9-MyD88 cf 34 | BLA counter-1 inactive | TLR9 CHO cytotox 97 | NOD2-RIPK2 conf 93 | BLA counter-2 22
CCCCCC(=O)N=Nc1c(O)[nH]c2ccc([N+](=O)[O-])cc12	TLR9-MyD88 block 23, NOD2 RIPK2 PPI active | TLR9-MyD88 cf inactive | BLA counter-1 inactive | TLR9 CHO cytotox inactive | NOD2-RIPK2 conf inactive | BLA counter-2 inactive
CCCCNc1c(-c2ccc(OC)c(SC3CCCCC3)c2)nc2cnccn12	TLR9-MyD88 block 21, NOD2 RIPK2 PPI 40, MC4R antag cAMP 32 (no result: TLR4-MyD88 BLA) | TLR9-MyD88 cf inactive | BLA counter-1 inactive | TLR9 CHO cytotox inactive | cAMP nonselect inactive | MC4R antag conf inactive | NOD2-RIPK2 conf 29 | BLA counter-2 42
COc1ccccc1-c1cnc(C(O)c2ccc(C(C)(C)C)cc2)[nH]1 (centres undefined)	none (no result: TLR4-MyD88 BLA, TLR9-MyD88 block)
O=Nc1c(O)n(Cc2ccc(Cl)c(Cl)c2)c2ccccc12	TLR9-MyD88 block 28, NOD2 RIPK2 PPI 34, MC4R ag barr 10 | TLR9-MyD88 cf inactive | BLA counter-1 inactive | TLR9 CHO cytotox 17 | MC4R barr conf inactive | MOR DOR agonist inactive | NOD2-RIPK2 conf 56 | BLA counter-2 42
Nc1cccc2c1C(=O)N(CCOc1ccccc1F)C2=O	TLR9-MyD88 block 27, NOD2 RIPK2 PPI 33 (no result: TLR4-MyD88 BLA) | TLR9-MyD88 cf inactive | BLA counter-1 inactive | TLR9 CHO cytotox inactive | NOD2-RIPK2 conf 38 | BLA counter-2 49
